Laboratory results: ChEMBL document CHEMBL2176949 (J Med Chem, 2012)

Tests used:
[1] = molecular target: Neuronal acetylcholine receptor subunit alpha-7 (Mus musculus, UniProt P49582)
[2] = molecular target: T1, Neuronal acetylcholine receptor; alpha4/beta2 (Homo sapiens, UniProt P17787+P43681); experiment: Agonist activity at human alpha4beta2 nAChR low sensitivity form expressed in human SH-EP1 cells assessed as increase in calcium flux by FLIPR; type: functional, cell-based
[3] = Agonist activity at human nAChR alpha6/alpha3beta2beta3 V273S mutant expressed in HEK293T cells by FLIPR relative to 10 uM nicotine; type: functional, HEK-293T
[4] = Agonist activity at rat alpha7 nAChR T6'S59 mutant expressed in rat GH4C1 cells by whole cell voltage clamp based electrophysiology method; type: functional; conditions: GH4-C1
How it was run: (§1)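 Whole-cell voltage clamp at -60 mV, room temperature (22 ± 1 °C), one cell per agonist load, Dynaflow fast application. Agonist applied 1 s for α4β2 and 0.5 s for α7, with 30 s washout. Tris-based pipette solution, pH 7.3. Concentration-response data fitted to the Hill equation, with α4β2 fitted as the sum of two Hill equations. Max % relative to 1 mM ACh.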

[5] = molecular target: Neuronal acetylcholine receptor; alpha3/alpha6/beta2/beta3 (Homo sapiens, UniProt P17787+P32297+Q05901+Q15825); experiment: Displacement of [3H]epibatidine from human alpha6/alpha3beta2beta3 nAChR expressed in HEK293T cells
Neuronal acetylcholine receptor; alpha3/alpha6/beta2/beta3, sequence (P17787 whole entry): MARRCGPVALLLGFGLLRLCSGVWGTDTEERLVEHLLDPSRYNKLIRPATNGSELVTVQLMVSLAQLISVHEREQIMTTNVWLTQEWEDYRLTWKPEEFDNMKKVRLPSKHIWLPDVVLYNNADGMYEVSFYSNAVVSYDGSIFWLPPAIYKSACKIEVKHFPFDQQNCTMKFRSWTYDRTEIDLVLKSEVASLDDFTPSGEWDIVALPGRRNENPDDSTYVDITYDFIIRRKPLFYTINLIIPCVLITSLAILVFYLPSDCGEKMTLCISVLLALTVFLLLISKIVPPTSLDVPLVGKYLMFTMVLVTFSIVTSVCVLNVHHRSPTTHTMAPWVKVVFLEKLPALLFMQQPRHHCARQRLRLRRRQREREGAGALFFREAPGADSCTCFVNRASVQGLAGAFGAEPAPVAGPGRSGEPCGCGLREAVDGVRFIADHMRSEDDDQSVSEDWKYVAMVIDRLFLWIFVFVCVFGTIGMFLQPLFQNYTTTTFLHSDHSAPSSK
Neuronal acetylcholine receptor; alpha3/alpha6/beta2/beta3, sequence (P32297 whole entry): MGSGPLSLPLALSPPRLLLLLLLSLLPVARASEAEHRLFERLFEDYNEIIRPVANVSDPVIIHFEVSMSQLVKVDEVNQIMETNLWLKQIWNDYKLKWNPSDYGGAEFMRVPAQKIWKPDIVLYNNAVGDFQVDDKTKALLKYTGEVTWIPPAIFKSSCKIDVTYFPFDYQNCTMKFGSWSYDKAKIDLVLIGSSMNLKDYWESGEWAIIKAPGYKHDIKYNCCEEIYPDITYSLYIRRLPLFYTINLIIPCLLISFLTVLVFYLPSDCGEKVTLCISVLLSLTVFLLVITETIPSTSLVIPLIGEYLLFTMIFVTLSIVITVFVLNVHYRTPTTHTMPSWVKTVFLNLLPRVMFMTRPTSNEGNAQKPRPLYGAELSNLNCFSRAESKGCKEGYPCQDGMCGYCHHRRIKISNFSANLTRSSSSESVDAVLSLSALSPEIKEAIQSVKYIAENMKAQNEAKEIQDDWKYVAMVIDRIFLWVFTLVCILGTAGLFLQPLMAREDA
Neuronal acetylcholine receptor; alpha3/alpha6/beta2/beta3, sequence (Q15825 whole entry): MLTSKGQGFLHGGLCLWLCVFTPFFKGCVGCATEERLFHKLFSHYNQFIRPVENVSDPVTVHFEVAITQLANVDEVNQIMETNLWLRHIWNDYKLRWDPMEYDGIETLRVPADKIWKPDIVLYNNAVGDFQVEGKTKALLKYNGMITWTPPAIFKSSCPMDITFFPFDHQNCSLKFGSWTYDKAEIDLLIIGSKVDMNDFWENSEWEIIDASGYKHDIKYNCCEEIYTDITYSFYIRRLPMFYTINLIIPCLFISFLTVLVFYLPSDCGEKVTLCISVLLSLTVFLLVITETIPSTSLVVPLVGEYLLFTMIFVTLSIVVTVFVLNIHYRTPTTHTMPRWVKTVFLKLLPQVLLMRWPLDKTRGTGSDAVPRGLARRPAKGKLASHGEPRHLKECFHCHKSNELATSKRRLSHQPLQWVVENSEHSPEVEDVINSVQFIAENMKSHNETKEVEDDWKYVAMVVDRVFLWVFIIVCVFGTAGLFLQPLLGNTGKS
Neuronal acetylcholine receptor; alpha3/alpha6/beta2/beta3, sequence (Q05901 whole entry): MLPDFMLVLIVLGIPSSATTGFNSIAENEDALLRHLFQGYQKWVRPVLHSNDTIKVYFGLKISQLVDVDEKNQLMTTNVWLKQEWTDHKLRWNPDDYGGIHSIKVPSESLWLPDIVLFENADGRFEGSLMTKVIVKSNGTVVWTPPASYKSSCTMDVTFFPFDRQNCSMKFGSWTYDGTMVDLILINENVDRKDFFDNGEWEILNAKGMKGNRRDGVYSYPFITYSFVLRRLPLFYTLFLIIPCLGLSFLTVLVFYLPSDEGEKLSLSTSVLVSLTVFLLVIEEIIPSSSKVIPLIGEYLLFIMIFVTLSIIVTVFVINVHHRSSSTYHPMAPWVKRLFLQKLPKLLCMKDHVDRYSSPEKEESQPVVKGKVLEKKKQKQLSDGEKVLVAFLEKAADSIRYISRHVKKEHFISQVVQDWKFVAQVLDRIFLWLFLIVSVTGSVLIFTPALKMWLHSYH

[6] = molecular target: Nicotinic acetylcholine receptor alpha6/alpha3/beta2/beta3 (Rattus norvegicus) (UniProt P04757+P12390+P12391+P43143); experiment: Agonist activity at alpha6/alpha3beta2beta3 nAChR in Sprague-Dawley rat striatal synaptosomes assessed as induction of dopamine release relative to 10 uM nicotine; type: functional, subcellular; conditions: Brain
[7] = molecular target: T1, Neuronal acetylcholine receptor; alpha4/beta2; experiment: Agonist activity at human alpha4beta2 nAChR high sensitivity form expressed in human SH-EP1 cells assessed as increase in calcium flux by FLIPR; type: functional, cell-based
[8] = molecular target: T2, Neuronal acetylcholine receptor; alpha3/beta4 (Homo sapiens, UniProt P30926+P32297); experiment: Agonist activity at human alpha3beta4 nAChR expressed in human SH-SY5Y cells assessed as increase in calcium flux by FLIPR; type: functional, cell-based
T2 sequence (P30926 whole entry): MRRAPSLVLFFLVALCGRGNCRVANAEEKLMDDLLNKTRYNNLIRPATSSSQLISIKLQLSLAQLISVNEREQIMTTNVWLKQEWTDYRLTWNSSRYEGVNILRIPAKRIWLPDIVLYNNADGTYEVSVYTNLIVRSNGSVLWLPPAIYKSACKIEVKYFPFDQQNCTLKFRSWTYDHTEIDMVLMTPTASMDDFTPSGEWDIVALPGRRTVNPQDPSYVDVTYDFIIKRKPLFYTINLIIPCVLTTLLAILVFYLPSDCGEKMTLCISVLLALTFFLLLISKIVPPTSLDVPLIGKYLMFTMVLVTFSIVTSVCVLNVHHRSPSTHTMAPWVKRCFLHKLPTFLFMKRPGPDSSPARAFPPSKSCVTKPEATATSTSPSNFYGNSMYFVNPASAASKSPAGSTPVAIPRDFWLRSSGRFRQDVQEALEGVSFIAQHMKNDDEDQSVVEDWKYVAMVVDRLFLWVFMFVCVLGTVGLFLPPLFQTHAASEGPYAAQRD
T2 sequence (P32297 whole entry): as the sequence (P32297 whole entry) above

[9] = Agonist activity at human nAChR alpha6/alpha3beta2beta3 V273S mutant expressed in HEK293T cells by FLIPR; type: functional, cell-based; conditions: HEK-293T
[10] = molecular target: T2, Neuronal acetylcholine receptor; alpha3/beta4; experiment: Agonist activity at human alpha3beta4 nAChR expressed in human SH-SY5Y cells assessed as increase in calcium flux by FLIPR relative to 10 uM nicotine; type: functional, cell-based
[11] = molecular target: T1, Neuronal acetylcholine receptor; alpha4/beta2; experiment: Displacement of [3H]nicotine from human alpha4beta2 nAChR expressed in human SH-EP1 cells; type: cell-based
How it was run: (§2)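 Binding to membranes from the cell lines: homogenised in PBS pH 7.4, spun at 40000g for 20 min at 4 °C, then incubated 2 h on ice in PBS with competitor (0.001 nM to 100 μM) and radioligand. Filters washed in ice-cold PBS and counted by scintillation. IC50 from nonlinear regression; Ki by Cheng-Prusoff. Minimum of three assays, ± SEM.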

[12] = molecular target: T1, Neuronal acetylcholine receptor; alpha4/beta2; experiment: Agonist activity at human alpha4beta2 nAChR expressed in human SH-EP1 cells by whole cell voltage clamp based electrophysiology method relative to 1 mM acetylcholine; type: functional
How it was run: as §1

[13] = molecular target: T1, Neuronal acetylcholine receptor; alpha4/beta2; experiment: Agonist activity at human alpha4beta2 nAChR high sensitivity form expressed in human SH-EP1 cells assessed as increase in calcium flux by FLIPR relative to 10 uM nicotine; type: functional, cell-based
[14] = Agonist activity at rat alpha7 nAChR T6'S59 mutant expressed in rat GH4C1 cells by whole cell voltage clamp based electrophysiology method relative to 1 mM acetylcholine; type: functional, GH4-C1
How it was run: as §1

[15] = molecular target: Nicotinic acetylcholine receptor alpha6/alpha3/beta2/beta3 (Rattus norvegicus, UniProt P04757+P12390+P12391+P43143); experiment: Agonist activity at alpha6/alpha3beta2beta3 nAChR in Sprague-Dawley rat striatal synaptosomes assessed as induction of dopamine release; type: functional, subcellular, Brain
[16] = molecular target: T1, Neuronal acetylcholine receptor; alpha4/beta2; experiment: Agonist activity at human alpha4beta2 nAChR low sensitivity form expressed in human SH-EP1 cells assessed as increase in calcium flux by FLIPR relative to 10 uM nicotine; type: functional, cell-based
[17] = molecular target: T2, Neuronal acetylcholine receptor; alpha3/beta4; experiment: Displacement of [3H]epibatidine from human alpha3beta4 nAChR expressed in human SH-SY5Y cells; type: cell-based
How it was run: as §2

[18] = molecular target: Neuronal acetylcholine receptor subunit alpha-7 (Homo sapiens, UniProt P36544); experiment: Displacement of [3H]epibatidine from human alpha7 nAChR expressed in human HEK/RIC3 cells; type: cell-based
Neuronal acetylcholine receptor subunit alpha-7 (Homo sapiens, UniProt P36544), sequence (P36544 whole entry): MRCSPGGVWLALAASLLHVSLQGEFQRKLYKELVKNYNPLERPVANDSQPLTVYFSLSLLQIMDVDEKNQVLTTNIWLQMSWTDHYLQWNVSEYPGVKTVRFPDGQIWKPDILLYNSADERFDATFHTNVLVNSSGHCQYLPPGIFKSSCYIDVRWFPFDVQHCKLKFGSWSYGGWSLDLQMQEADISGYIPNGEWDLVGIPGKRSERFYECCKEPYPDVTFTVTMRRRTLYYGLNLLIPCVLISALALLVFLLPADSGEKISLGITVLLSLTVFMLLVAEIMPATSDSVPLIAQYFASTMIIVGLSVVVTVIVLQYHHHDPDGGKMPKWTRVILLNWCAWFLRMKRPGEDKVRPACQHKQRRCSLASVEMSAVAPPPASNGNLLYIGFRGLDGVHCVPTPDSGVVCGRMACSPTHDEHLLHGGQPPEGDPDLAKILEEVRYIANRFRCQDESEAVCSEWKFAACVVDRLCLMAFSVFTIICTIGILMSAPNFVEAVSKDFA
How it was run: as §2

[19] = molecular target: T1, Neuronal acetylcholine receptor; alpha4/beta2; experiment: Agonist activity at human alpha4beta2 nAChR expressed in human SH-EP1 cells by whole cell voltage clamp based electrophysiology method; type: functional
How it was run: as §1

[20] = organism: Homo sapiens; experiment: Ratio of EC50 for human nAChR alpha6/alpha3beta2beta3 V273S mutant to Ki for human alpha6/alpha3beta2beta3 nAChR
[21] = organism: Homo sapiens; experiment: Selectivity index, ratio of Ki for human alpha3beta4 nAChR to Ki for human alpha4beta2 nAChR
[22] = molecular target: T3, Neuronal acetylcholine receptor subunit alpha-7 (Rattus norvegicus, UniProt Q05941); experiment: Binding affinity to rat alpha7 nAChR
T3 sequence (Q05941 whole entry): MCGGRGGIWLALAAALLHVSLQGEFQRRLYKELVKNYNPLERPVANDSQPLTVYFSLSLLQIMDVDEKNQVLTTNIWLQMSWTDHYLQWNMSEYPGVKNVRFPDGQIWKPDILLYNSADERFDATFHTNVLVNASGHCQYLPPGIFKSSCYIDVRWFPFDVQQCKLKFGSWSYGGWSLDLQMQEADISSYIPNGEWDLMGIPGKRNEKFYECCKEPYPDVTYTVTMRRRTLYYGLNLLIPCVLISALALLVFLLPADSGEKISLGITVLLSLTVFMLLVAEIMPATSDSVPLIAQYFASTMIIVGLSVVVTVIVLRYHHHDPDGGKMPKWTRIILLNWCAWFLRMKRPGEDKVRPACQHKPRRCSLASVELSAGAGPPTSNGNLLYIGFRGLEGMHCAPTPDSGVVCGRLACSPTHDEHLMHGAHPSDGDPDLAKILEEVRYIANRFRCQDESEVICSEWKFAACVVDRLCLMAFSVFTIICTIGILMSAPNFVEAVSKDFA

[23] = molecular target: Neuronal acetylcholine receptor; alpha4/beta2 (Rattus norvegicus, UniProt P09483+P12390); experiment: Binding affinity to rat alpha4beta2 nAChR
[24] = molecular target: T3, Neuronal acetylcholine receptor subunit alpha-7; experiment: Agonist activity at rat alpha7 nAChR expressed in Xenopus laevis oocytes by two-electrode voltage clamp assay; type: functional, cell-based, Oocyte
[25] = molecular target: T3, Neuronal acetylcholine receptor subunit alpha-7; experiment: Binding affinity to rat alpha7 nAChR expressed in Xenopus laevis oocytes; type: cell-based, Oocyte

T1 sequence (P17787 whole entry): as the sequence (P17787 whole entry) above
T1 sequence (P43681 whole entry): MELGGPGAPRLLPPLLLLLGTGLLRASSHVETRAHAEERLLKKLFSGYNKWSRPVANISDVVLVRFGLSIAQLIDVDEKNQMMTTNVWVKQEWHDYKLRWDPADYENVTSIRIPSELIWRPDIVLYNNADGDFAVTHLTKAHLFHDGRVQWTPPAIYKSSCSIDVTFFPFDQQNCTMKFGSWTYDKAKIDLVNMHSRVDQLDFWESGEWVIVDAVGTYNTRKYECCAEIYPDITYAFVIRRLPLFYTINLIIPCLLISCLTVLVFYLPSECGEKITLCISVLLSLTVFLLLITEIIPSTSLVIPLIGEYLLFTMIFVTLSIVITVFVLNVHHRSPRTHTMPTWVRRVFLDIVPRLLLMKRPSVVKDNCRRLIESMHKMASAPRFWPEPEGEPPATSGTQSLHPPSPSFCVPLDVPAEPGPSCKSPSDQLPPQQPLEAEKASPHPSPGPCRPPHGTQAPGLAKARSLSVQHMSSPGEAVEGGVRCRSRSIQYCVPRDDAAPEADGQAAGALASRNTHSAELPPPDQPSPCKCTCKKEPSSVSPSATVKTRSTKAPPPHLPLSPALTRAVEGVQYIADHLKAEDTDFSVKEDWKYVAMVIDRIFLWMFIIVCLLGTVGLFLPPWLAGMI
Neuronal acetylcholine receptor subunit alpha-7 (Mus musculus, UniProt P49582), sequence (P49582 whole entry): as the sequence (Q05941 whole entry) above, with G4R, A424T counted along it

## CN1CCC[C@H]1c1cccnc1 [NICOTINE]
[1]
  Ki: 244 nM

## CC(C)Oc1cncc(C2=CC3CC(C2)CN(C)C3)c1 (stereo not given)
[2]
  EC50: > 10000 nM
[3]
  %max: 0.2%
[4]
  EC50: 21300 nM
[5]
  Ki: 690 nM
[6]
  %max: 63%
[7]
  EC50: > 10000 nM
[8]
  EC50: > 10000 nM
[9]
  EC50: > 10000 nM
[10]
  %max: 15%
[11]
  Ki: 2.2 nM
[12]
  %max: 10%
[13]
  %max: 1%
[14]
  %max: 60%
[15]
  EC50: 879 nM
[16]
  %max: 3.3%
[17]
  Ki: 1730 nM
[18]
  Ki: > 10000 nM
[19]
  EC50: 3500 nM

## C1=C(c2cccnc2)C[C@H]2CNC[C@@H]1C2
[2]
  EC50: 12 nM
[3]
  %max: 110%
[4]
  EC50: 30 nM
[5]
  Ki: 0.95 nM
[6]
  %max: 73%
[7]
  EC50: 2.3 nM
[8]
  EC50: 37 nM
[9]
  EC50: 14 nM
[20]
  Ratio: 15
[10]
  %max: 142%
[21]
  Ratio Ki: 20
[11]
  Ki: 0.2 nM
[12]
  %max: 40%
[13]
  %max: 114%
[14]
  %max: 20%
[15]
  EC50: 0.95 nM
[16]
  %max: 129%
[17]
  Ki: 4 nM
[18]
  Ki: 1.2 nM
[19]
  EC50: 100 nM

## CN1C[C@H]2C=C(c3cccnc3)C[C@H](C2)C1
[2]
  EC50: 7660 nM
[3]
  %max: 7%
[4]
  EC50: 3800 nM
[5]
  Ki: 300 nM
[6]
  %max: 27%
[7]
  EC50: > 10000 nM
[8]
  EC50: 7530 nM
[9]
  EC50: > 10000 nM
[10]
  %max: 31%
[11]
  Ki: 2.1 nM
[12]
  %max: 19%
[13]
  %max: 19%
[14]
  %max: 100%
[15]
  EC50: > 10000 nM
[16]
  %max: 11%
[17]
  Ki: 534 nM
[18]
  Ki: 74 nM
[19]
  EC50: 3500 nM

## CN1C[C@@H]2C=C(c3cccnc3)C[C@@H](C2)C1
[2]
  EC50: > 10000 nM
[3]
  %max: 9%
[4]
  EC50: 6000 nM
[5]
  Ki: 320 nM
[6]
  %max: 13%
[7]
  EC50: 6660 nM
[8]
  EC50: > 10000 nM
[9]
  EC50: > 10000 nM
[10]
  %max: 25%
[11]
  Ki: 9.4 nM
[12]
  %max: 18%
[13]
  %max: 53%
[14]
  %max: 87%
[15]
  EC50: 855 nM
[16]
  %max: 17%
[17]
  Ki: 1800 nM
[18]
  Ki: 70 nM
[19]
  EC50: 3100 nM

## CC(C)Oc1cncc(C2=CC3CNCC(C2)C3)c1 (stereo not given)
[2]
  EC50: 562 nM
[3]
  %max: 3%
[4]
  EC50: 2800 nM
[5]
  Ki: 2.6 nM
[6]
  %max: 86%
[7]
  EC50: 164 nM
[8]
  EC50: 69 nM
[9]
  EC50: > 10000 nM
[10]
  %max: 160%
[11]
  Ki: 0.26 nM
[12]
  %max: 11%
[13]
  %max: 75%
[14]
  %max: 92%
[15]
  EC50: 1090 nM
[16]
  %max: 54%
[17]
  Ki: 4.8 nM
[18]
  Ki: 105 nM
[19]
  EC50: 1400 nM

## C1=C(c2cccnc2)C[C@@H]2CNC[C@H]1C2
[2]
  EC50: 35 nM
[3]
  %max: 82%
[4]
  EC50: 20 nM
[5]
  Ki: 1 nM
[6]
  %max: 49%
[7]
  EC50: 2.3 nM
[8]
  EC50: 73 nM
[9]
  EC50: 15 nM
[20]
  Ratio: 15
[10]
  %max: 139%
[21]
  Ratio Ki: 230
[11]
  Ki: 0.1 nM
[12]
  %max: 32%
[13]
  %max: 111%
[14]
  %max: 28%
[15]
  EC50: 1.4 nM
[16]
  %max: 131%
[17]
  Ki: 23 nM
[18]
  Ki: 1.3 nM
[19]
  EC50: 50 nM

## C1=C(c2cncc(Oc3ccccc3)c2)CC2CNCC1C2 (stereo not given)
[2]
  EC50: 654 nM
[3]
  %max: 0%
[4]
  EC50: 350 nM
[5]
  Ki: 4.8 nM
[6]
  %max: 57%
[7]
  EC50: 62 nM
[8]
  EC50: 23 nM
[9]
  EC50: > 10000 nM
[10]
  %max: 101%
[11]
  Ki: 0.7 nM
[12]
  %max: 9%
[13]
  %max: 52%
[14]
  %max: 31%
[15]
  EC50: 718 nM
[16]
  %max: 30%
[17]
  Ki: 1.9 nM
[18]
  Ki: 22 nM
[19]
  EC50: 590 nM

## O=c1cccc2n1C[C@@H]1CNC[C@H]2C1 [CYTISINICLINE]
[22]
  Ki: 8000 nM
[23]
  Ki: 1 nM

## c1cnc2cc3c(cc2n1)[C@@H]1CNC[C@H]3C1 [VARENICLINE]
[24]
  EC50: 18000 nM
[25]
  Ki: 300 nM
